Test results reported in ChEMBL document CHEMBL1255201, “A novel arylethynyltriazole acyclonucleoside inhibits proliferation of drug-resistant pancreatic cancer cells” (2010).

System: MIA PaCa-2
Test: Growth inhibition of human MIAPaCa2 cells after 48 hrs by MTT assay
Type: functional
How it was run: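 Cells seeded at 15,000/well, attached overnight, then medium replaced with fresh medium alone (control) or medium containing compound; 48 h at 37 °C, 5% CO2. Viable cells quantified by MTT colorimetric assay.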

With `Nc1ccn([C@@H]2O[C@H](CO)[C@@H](O)C2(F)F)c(=O)n1` [GEMCITABINE] the “inhibition (INH)” value was 30%.
